Measurements taken from ChEMBL document CHEMBL1145996 (J Med Chem, 2003).

Tested on: Leishmania donovani
Assay: Antileishmanial activity of compound against leishmania donovani was determined in luciferase assay
Type: functional, organism-based
Summary of the method: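 Transgenic Leishmania donovani promastigotes expressing firefly luciferase, 2×10^6 cell/mL, exposed to compound dilutions in 96-well plates at 26°C for 72 h; growth read by luciferase luminescence (Steady Glo). At least six concentrations, each in duplicate; mean values used for growth inhibition curves and IC50. Pentamidine and amphotericin B as standards.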

SMILES | IC50 [µM]
CCOC1O[C@@H]2O[C@]3(C)CC[C@H]4[C@H](C)CC[C@@H]([C@H]1C)C24OO3 (stereo partly drawn) | 44.8
CC(C)CCC[C@H]1C(=O)O[C@@H]2O[C@@]3(C)CCC4[C@H](C)CC[C@@H]1[C@]42OO3 (stereo partly drawn) | 8.5
C[C@@H]1CC[C@H]2[C@@H](CCCc3cc(F)cc(F)c3)CO[C@@H]3O[C@@]4(C)CC[C@@H]1[C@]32OO4 | 11
CCCC[C@H]1C(=O)O[C@@H]2O[C@@]3(CCCCc4ccccc4)CCC4[C@H](C)CC[C@@H]1[C@]42OO3 (stereo partly drawn) | 4.5
CC1(C)OO[C@]23CCCC[C@H]2C(C)(C)C(=O)O[C@@H]3O1 | 204
CCC[C@@]12CC[C@H]3[C@H](C)CC[C@H]4CCO[C@H](O1)[C@]43OO2 | 70.8
CCCC[C@H]1C(=O)O[C@@H]2O[C@@]3(CC)CCC4[C@H](C)CC[C@@H]1[C@]42OO3 (stereo partly drawn) | 35.5
CCC[C@H]1C(=O)O[C@@H]2O[C@@]3(C)CCC4[C@H](C)CC[C@@H]1[C@]42OO3 (stereo partly drawn) | 16.8
C[C@@H]1CC[C@H]2[C@@H](CCCc3cc(F)cc(F)c3)C(=O)O[C@@H]3O[C@@]4(C)CCC1[C@]32OO4 (stereo partly drawn) | 49.7
C[C@@H]1CC[C@H]2CCO[C@@H]3OC4(CCc5ccccc5)CC[C@@H]1[C@@]23OO4 (single isomer, unassigned) | 37.7
C[C@@H]1[C@H](O)[C@@H](C)/C=C/C=C/C=C/C=C/C=C/C=C/C=C/[C@H](O[C@@H]2O[C@H](C)[C@@H](O)[C@H](N)[C@@H]2O)C[C@@H]2O[C@](O)(C[C@@H](O)C[C@@H](O)[C@H](O)CC[C@@H](O)C[C@@H](O)CC(=O)O[C@H]1C)C[C@H](O)[C@H]2C(=O)O [AMPHOTERICIN B] | 0.01
C[C@@H]1CC[C@H]2CC(=O)N(Cc3ccccc3)[C@@H]3O[C@@]4(C)CC[C@@H]1[C@@]23OO4 | 56
C[C@@H]1CC[C@H]2CC(=O)O[C@@H]3OC4(CCc5ccccc5)CC[C@@H]1[C@@]23OO4 (single isomer, unassigned) | 12.6
C=CC[C@H]1C(=O)O[C@@H]2O[C@@]3(C)CCC4[C@H](C)CC[C@@H]1[C@]42OO3 (stereo partly drawn) | 17.8
CCOC(=O)CCC12CCC3[C@H](C)CC[C@H]4CC(=O)O[C@H](O1)[C@@]34OO2 (single isomer, unassigned) | 31
CC(C)CN1C(=O)C[C@@H]2CC[C@@H](C)[C@@H]3CC[C@@]4(C)OO[C@@]23[C@H]1O4 | 186
C[C@@H]1CC[C@H]2[C@@H](CCc3ccccc3)C(=O)O[C@@H]3O[C@@]4(C)CCC1[C@]32OO4 (stereo partly drawn) | 40.3
C[C@@H]1CC[C@H]2[C@@H](CCCCc3ccccc3)C(=O)O[C@@H]3O[C@@]4(C)CCC1[C@]32OO4 (stereo partly drawn) | 7.5
C[C@@H]1CC[C@H]2[C@@H](CCCc3cccc(Cl)c3)C(O)O[C@@H]3O[C@@]4(C)CC[C@@H]1[C@]32OO4 (stereo partly drawn) | 16.6
C[C@@H]1CC[C@H]2CC(=O)N(CCc3ccccc3)[C@@H]3O[C@@]4(C)CC[C@@H]1[C@@]23OO4 | 32.3
C[C@@H]1CC[C@H]2[C@H](CCCc3ccc(N(C)C)cc3)C(=O)O[C@@H]3O[C@@]4(C)CCC1[C@]32OO4 (stereo partly drawn) | 88.3
C[C@@H]1CC[C@H]2[C@@H](C)CO[C@@H]3OC4(C)CC[C@@H]1[C@]32OO4 (single isomer, unassigned) [DEOXOARTEMISININ] | 46.6
COc1ccc(CCC[C@H]2CO[C@@H]3O[C@@]4(C)CC[C@H]5[C@H](C)CC[C@@H]2[C@@]35OO4)cc1 | 17.4
C[C@@H]1CC[C@H]2[C@@H](CCCc3cccc(Cl)c3)CO[C@@H]3O[C@@]4(C)CC[C@@H]1[C@]32OO4 | 3.7

SMILES | IC50 [µM]
C[C@@H]1CC[C@H]2CC(=O)N(Cc3ccc(Cl)cc3)[C@@H]3O[C@@]4(C)CC[C@@H]1[C@@]23OO4 | 25.5
C[C@@H]1CC[C@H]2[C@@H](CCCc3ccc(Cl)cc3)C(O)O[C@@H]3O[C@@]4(C)CC[C@@H]1[C@]32OO4 (stereo partly drawn) | 4.7
CCCC[C@H]1C(=O)O[C@@H]2O[C@@]3(C)CCC4[C@H](C)CC[C@@H]1[C@]42OO3 (stereo partly drawn) | 12.3
CC[C@@]12CC[C@H]3[C@H](C)CC[C@H]4CC(=O)O[C@H](O1)[C@]43OO2 | 177
CCCC[C@@]12CCC3[C@H](C)CC[C@H]4CC(=O)O[C@H](O1)[C@@]34OO2 (stereo partly drawn) | 258
CCCC[C@@]12CC[C@H]3[C@H](C)CC[C@H]4CCO[C@H](O1)[C@]43OO2 | 152
C[C@@H]1CC[C@H]2[C@@H](CCCc3cc(F)cc(F)c3)C(O)O[C@@H]3O[C@@]4(C)CC[C@@H]1[C@]32OO4 (stereo partly drawn) | 33
COc1ccc(CCC[C@H]2C(=O)O[C@@H]3O[C@@]4(C)CCC5[C@H](C)CC[C@@H]2[C@]53OO4)cc1 (stereo partly drawn) | 12
C[C@@H]1CC[C@H]2[C@@H](C)C(=O)O[C@@H]3OC(C)(C)OO[C@@]32[C@H]1C | 158
C[C@@H]1CC[C@H]2CC(O)O[C@@H]3O[C@@]4(C)CC[C@@H]1[C@@]23OO4 (stereo partly drawn) | 44.4
C[C@@H]1CC[C@H]2[C@@H](CCCc3ccc(C(F)(F)F)cc3)C(O)O[C@@H]3O[C@@]4(C)CC[C@@H]1[C@]32OO4 (stereo partly drawn) | 2.9
CCCC[C@H]1C(O)O[C@@H]2O[C@@]3(C)CC[C@H]4[C@H](C)CC[C@@H]1[C@@]24OO3 (stereo partly drawn) | 383
C[C@@H]1CC[C@H]2CCO[C@@H]3O[C@@]4(C)CC[C@@H]1[C@@]23OO4 | 49.2
CC[C@H]1C(=O)O[C@@H]2O[C@@]3(C)CCC4[C@H](C)CC[C@@H]1[C@]42OO3 (stereo partly drawn) | 60.7
CC(=O)O[C@@H]1O[C@@]2(C)CC[C@H]3[C@H](C)CCC[C@@]13OO2 | 148
C[C@@H]1CC[C@H]2[C@@H](CCCC(F)(F)F)C(=O)O[C@@H]3O[C@@]4(C)CCC1[C@]32OO4 (stereo partly drawn) | 79.3
C[C@@H]1CC[C@H]2[C@@H](CCCC(F)(F)F)C(O)O[C@@H]3O[C@@]4(C)CC[C@@H]1[C@]32OO4 (stereo partly drawn) | 26.3
C[C@@H]1CC[C@H]2[C@@H](CCCc3cccc(F)c3)C(=O)O[C@@H]3O[C@@]4(C)CCC1[C@]32OO4 (stereo partly drawn) | 3.7
CCCCN1C(=O)C[C@@H]2CC[C@@H](C)[C@@H]3CC[C@@]4(C)OO[C@@]23[C@H]1O4 | 44.5
C[C@@H]1CC[C@H]2[C@@H](CCCc3ccc(Cl)cc3)CO[C@@H]3O[C@@]4(C)CC[C@@H]1[C@]32OO4 | 4.9
N=C(N)c1ccc(OCCCCCOc2ccc(C(=N)N)cc2)cc1 [PENTAMIDINE] | 1.35
C[C@@H]1CC[C@H]2[C@@H](CCCc3ccc(Cl)cc3)C(=O)O[C@@H]3O[C@@]4(C)CCC1[C@]32OO4 (stereo partly drawn) | 11.9
C[C@@H]1CC[C@H]2CC(=O)O[C@@H]3O[C@@]4(C)CCC1[C@@]23OO4 (stereo partly drawn) | 242
C[C@@H]1CC[C@H]2[C@@H](Cc3ccccc3)C(=O)O[C@@H]3O[C@@]4(C)CCC1[C@]32OO4 (stereo partly drawn) | 15.3
